Measurements published in ChEMBL document CHEMBL4665798, “Novel Human Urate Transporter 1 Inhibitors as Hypouricemic Drug Candidates with Favorable Druggability” (J Med Chem, 2020).

Assays:
Rattus norvegicus = species on record: Rattus norvegicus; test: Hypouricemic activity in rat model of xanthine/potassium oxonate-induced acute hyperuricemia assessed as decrease in serum uric acid level relative to control; format: functional; parameters: scale not given: the % may be the effect or the level left
[1] = Acute toxicity in Kunming mouse assessed as induction of abnormal behaviors by measuring clonic convulsion at 500 mg/kg, ig; format: organism-based; details: in vivo, po
[2] = Sub-acute toxicity in Kunming mouse assessed as congestion in hepatic central vein at 50 mg/kg, po administered as single dose every other day for 14 days by H and E staining based assay; format: organism-based; details: in vivo, 336 h, time 14 day
[3] = AUC (0 to infinity) in male Kunming mouse at 50 mg/kg, po by LC-MS/MS analysis; format: ADME, organism-based; parameters: route oral, time infinity, dose 50 mg/kg; details: in vivo
How it was run: (§1)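 Male Kunming mice, ten in total, split into five groups; single oral dose in PEG 400/normal saline (70/30, v/v). Blood taken from submandibular or saphenous vein into K2EDTA tubes at 0.25, 0.5, 1, 2, 4, 8, 24, 48, 72 h. Plasma spun at about 4 °C and kept at -70 °C. Acetonitrile precipitation with dexamethasone internal standard, then LC-MS/MS against plasma standard curves.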

[4] = MRT (0 to infinity) in male Kunming mouse at 50 mg/kg, po by LC-MS/MS analysis; format: ADME, organism-based; details: in vivo; how it was run: as §1
[5] = Tmax in male Kunming mouse at 50 mg/kg, po by LC-MS/MS analysis; format: ADME, organism-based; details: in vivo; how it was run: as §1
[6] = Half-life in male Kunming mouse at 50 mg/kg, po by LC-MS/MS analysis; format: ADME, organism-based; details: in vivo; how it was run: as §1
[7] = Half-life in male Kunming mouse at 2 mg/kg, po by LC-MS/MS analysis; format: ADME, organism-based; details: in vivo; how it was run: as §1
[8] = Sub-acute toxicity in female Kunming mouse assessed as increase in body weight at 50 mg/kg, po administered once every second day for 14 days; format: organism-based; details: in vivo, 336 h, time 14 day
[9] = Acute toxicity in Kunming mouse assessed as induction of abnormal behaviors by measuring lethargy at 500 mg/kg, ig; format: organism-based; details: in vivo, po
[10] = Cmax in male Kunming mouse at 2 mg/kg, po by LC-MS/MS analysis; format: ADME, organism-based; parameters: route oral, dose 2 mg/kg; details: in vivo; how it was run: as §1
Mus musculus = test: Hypouricemic activity in Kunming mouse model of xanthine/potassium oxonate-induced acute hyperuricemia assessed as decrease in serum uric acid level at 2 mg/kg administered 3 hrs prior to xanthine/potassium oxonate and measured after 6 hrs relative to control; format: functional; parameters: scale not given: the % may be the effect or the level left; details: time 9 hrs
How it was run: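 Male Kunming mice, hyperuricemia induced by intragastric xanthine plus subcutaneous potassium oxonate (0.2 mL each). […] Groups: normal vehicle, untreated model, active control, test. Serum uric acid measured. Decrease ratio = (model SUA − compound SUA)/(model SUA − vehicle SUA).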

[11] = AUC (0 to t) in male Kunming mouse at 50 mg/kg, po by LC-MS/MS analysis; format: ADME, organism-based; parameters: dose 50 mg/kg; details: in vivo; how it was run: as §1
[12] = Sub-acute toxicity in Kunming mouse assessed as hepatocellular condensation of liver at 50 mg/kg, po administered as single dose every other day for 14 days by H and E staining based assay; format: organism-based; details: in vivo, 336 h, time 14 day
[13] = AUC (0 to t) in male Kunming mouse at 2 mg/kg, po by LC-MS/MS analysis; format: ADME, organism-based; parameters: dose 2 mg/kg; details: in vivo; how it was run: as §1
[14] = Sub-acute toxicity in Kunming mouse assessed as ballooning degeneration of liver at 50 mg/kg, po administered as single dose every other day for 14 days by H and E staining based assay; format: organism-based; details: in vivo, 336 h, time 14 day
[15] = Acute toxicity in male Kunming mouse assessed as change in body weight at 500 mg/kg, ig measured for 1 week; format: organism-based; details: in vivo, po, 168 h, time 1 weeks
[16] = Sub-acute toxicity in Kunming mouse assessed as edema in proximal tubule at 50 mg/kg, po administered as single dose every other day for 14 days by H and E staining based assay; format: organism-based; details: in vivo, 336 h, time 14 day
How it was run: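 Kunming mice, n = 4 per sex, fasted 12 h. Dosed orally on D0, D2, D4, D6, D8, D10 and D12; controls received an equal volume of vehicle. Weighed before each dose. Killed at D14; heart, liver, spleen, lung and kidney taken for haematoxylin and eosin staining.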

[17] = AUC (0 to infinity) in male Kunming mouse at 2 mg/kg, po by LC-MS/MS analysis; format: ADME, organism-based; parameters: time infinity, route oral, dose 2 mg/kg; details: in vivo; how it was run: as §1
[18] = Sub-acute toxicity in Kunming mouse assessed as hydropic degeneration of hepatocytes at 50 mg/kg, po administered as single dose every other day for 14 days by H and E staining based assay; format: organism-based; details: in vivo, 336 h, time 14 day
[19] = MRT (0 to infinity) in male Kunming mouse at 2 mg/kg, po by LC-MS/MS analysis; format: ADME, organism-based; details: in vivo; how it was run: as §1
[20] = Cmax in male Kunming mouse at 50 mg/kg, po by LC-MS/MS analysis; format: ADME, organism-based; parameters: route oral, dose 50 mg/kg; details: in vivo; how it was run: as §1
[21] = Acute toxicity in Kunming mouse assessed as induction of abnormal behaviors by measuring anorexia at 500 mg/kg, ig; format: organism-based; details: in vivo, po
[22] = Acute toxicity in female Kunming mouse assessed as change in body weight at 500 mg/kg, ig measured for 1 week; format: organism-based; details: in vivo, po, 168 h, time 1 weeks
[23] = Sub-acute toxicity in male Kunming mouse assessed as increase in body weight at 50 mg/kg, po administered once every second day for 14 days; format: organism-based; details: in vivo, 336 h, time 14 day
[24] = Acute toxicity in Kunming mouse assessed as death at 250 mg/kg, ig measured for 1 week relative to control; format: organism-based; details: in vivo, po, 168 h, time 1 weeks
How it was run: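 Kunming mice of 10-12 g, 12 per group (6 male, 6 female), fasted 12 h. Single intragastric dose of a suspension in 5% CMC-Na. Deaths, behaviour (lethargy, clonic convulsion, anorexia, ruffled fur) and body weight followed for one week and compared with vehicle controls.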

[25] = Tmax in male Kunming mouse at 2 mg/kg, po by LC-MS/MS analysis; format: ADME, organism-based; details: in vivo; how it was run: as §1
[26] = target: T1, Solute carrier family 22 member 12 (Homo sapiens, UniProt Q96S37); test: Inhibition of human URAT1 expressed in HEK293T cells assessed as reduction in [14C]uric acid uptake preincubated for 15 mins followed by [14C]uric acid addition by liquid scintillation counting method; format: cell-based
T1 sequence (Q96S37 whole entry): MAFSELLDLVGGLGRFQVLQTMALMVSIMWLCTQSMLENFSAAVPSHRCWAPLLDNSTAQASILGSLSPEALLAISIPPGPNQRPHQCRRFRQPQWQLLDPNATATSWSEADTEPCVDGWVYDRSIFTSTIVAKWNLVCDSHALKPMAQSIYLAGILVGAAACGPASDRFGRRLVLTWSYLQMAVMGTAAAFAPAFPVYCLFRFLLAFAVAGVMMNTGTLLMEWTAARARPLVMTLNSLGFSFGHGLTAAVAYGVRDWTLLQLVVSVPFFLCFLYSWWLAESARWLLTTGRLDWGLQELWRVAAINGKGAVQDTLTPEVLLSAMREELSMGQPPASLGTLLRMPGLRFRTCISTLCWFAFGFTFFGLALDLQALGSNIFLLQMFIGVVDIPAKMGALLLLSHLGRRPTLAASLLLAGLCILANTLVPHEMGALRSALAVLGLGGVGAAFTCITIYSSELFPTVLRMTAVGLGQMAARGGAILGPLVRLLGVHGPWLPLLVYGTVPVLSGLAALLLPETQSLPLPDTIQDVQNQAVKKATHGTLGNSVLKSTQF

[27] = target: T2, Solute carrier family 2, facilitated glucose transporter member 9 (Homo sapiens, UniProt Q9NRM0); test: Inhibition of GLUT9 (unknown origin)
T2 sequence (Q9NRM0 whole entry): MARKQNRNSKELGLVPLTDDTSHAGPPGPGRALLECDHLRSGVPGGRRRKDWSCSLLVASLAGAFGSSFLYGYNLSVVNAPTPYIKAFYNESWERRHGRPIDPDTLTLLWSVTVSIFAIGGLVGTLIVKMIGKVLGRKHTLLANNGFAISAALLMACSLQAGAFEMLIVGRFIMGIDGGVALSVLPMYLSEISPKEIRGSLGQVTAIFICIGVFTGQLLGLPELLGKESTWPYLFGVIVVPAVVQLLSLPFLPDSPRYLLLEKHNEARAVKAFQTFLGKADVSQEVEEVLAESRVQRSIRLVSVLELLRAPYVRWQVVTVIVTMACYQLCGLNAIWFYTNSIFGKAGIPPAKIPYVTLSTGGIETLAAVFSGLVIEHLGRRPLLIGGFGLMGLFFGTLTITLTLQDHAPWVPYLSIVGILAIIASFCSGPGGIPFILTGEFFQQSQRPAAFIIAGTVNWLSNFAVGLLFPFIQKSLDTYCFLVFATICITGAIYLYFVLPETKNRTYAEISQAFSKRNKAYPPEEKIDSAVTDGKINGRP

For `O=C(O)CSc1nnc(Br)n1-c1ccc(C2CC2)c2ccccc12`, the Activity (Rattus norvegicus) was 52.99%, the Activity [1] was “Non-Toxic” and the Activity [2] was “Toxic”. For the same compound, the AUC(0-inf) [3] was 145000 ng·h/mL, the MRT inf [4] was 6.35 h and the Tmax [5] was 1 h. The half-life [6] was 7.46 h, the half-life [7] was 3.08 h and the Activity [8] was “Non-Toxic”. For the same compound, the Activity [9] was “Non-Toxic”, the Cmax [10] was 1500 ng/mL and the Activity (Mus musculus) was 27.06%. The AUC(0-t) [11] was 144000 ng·h/mL, the Activity [12] was “Toxic” and the AUC(0-t) [13] was 7080 ng·h/mL. The Activity [14] was “Toxic”, the Activity [15] was “Non-Toxic” and the Activity [16] was “Toxic”. For the same compound, the AUC(0-inf) [17] was 7120 ng·h/mL, the Activity [18] was “Toxic” and the MRT inf [19] was 5.09 h. For the same compound, the Cmax [20] was 26500 ng/mL, the Activity [21] was “Non-Toxic” and the Activity [22] was “Non-Toxic”. The Activity [23] was “Non-Toxic”, the Activity [24] was “Toxic” and the Tmax [25] was 0.667 h.

With `O=C(CSc1nnc(Br)n1-c1ccc(C2CC2)c2ccccc12)NS(=O)(=O)c1ccc(F)cc1F` the Activity (Mus musculus) was 93.78%, the IC50 [26] was 7.29 µM and the IC50 [27] was 32.2 µM.

With `O=C(O)C1(Sc2nc3ncccc3n2-c2ccc(C3CC3)c3ccccc23)CCC1` the Activity (Mus musculus) was 62.18% and the Activity [16] was “Toxic”.

For `CC(C)(C)S(=O)(=O)NC(=O)CSc1nnc(Br)n1-c1ccc(C2CC2)c2ccccc12`, the Activity (Mus musculus) was 5.94%.
